{"source": "ChEMBL document CHEMBL1141374", "about": "(J Med Chem, 2007)", "details_in_all_cases": "Homo sapiens", "key": {"SK-OV-3": {"tested_on": "SK-OV-3", "test": "Growth inhibition in SKOV3 cells", "type": "functional"}, "BT-549": {"tested_on": "BT-549", "test": "Growth inhibition in BT549 cells", "type": "functional"}, "TK-10": {"tested_on": "TK-10", "test": "Growth inhibition in TK10 cells", "type": "functional"}, "HeLa": {"tested_on": "HeLa", "test": "Cytotoxicity against HeLa cell line", "type": "cell-based", "how_it_was_run": "(§1)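 Log-phase cells were diluted to 20 000–30 000 cells/mL, seeded, and left to attach overnight. They were then exposed to compounds at 10^–5–10^–12 M for 72 h at 37 °C in 5% CO2. Viable cells were measured by MTT, with absorbance read at 595 nm. Each compound ran in triplicate in at least three independent assays. IC50 came from nonlinear regression, and average values were reported.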"}, "[1]": {"test": "Growth inhibition in HS 578T cells", "type": "functional"}, "HCT-116": {"tested_on": "HCT-116", "test": "Cytotoxicity against HCT116 cell line", "type": "cell-based", "how_it_was_run": "as §1"}, "SF-539": {"tested_on": "SF-539", "test": "Growth inhibition in SF539 cells", "type": "functional"}, "ZR-75-1": {"tested_on": "ZR-75-1", "test": "Cytotoxicity against ZR-75-1 cell line", "type": "cell-based", "how_it_was_run": "as §1"}, "A498": {"tested_on": "A498", "test": "Growth inhibition in A498 cells", "type": "functional"}, "786-0": {"tested_on": "786-0", "test": "Growth inhibition in 786-0 cells", "type": "functional"}, "M14": {"tested_on": "M14", "test": "Growth inhibition in M14 cells", "type": "functional"}, "COLO 205": {"tested_on": "COLO 205", "test": "Growth inhibition in COLO205 cells", "type": "functional"}, "[2]": {"test": "Growth inhibition in MDA-MB-231/ATCC cells", "type": "functional"}, "OVCAR-4": {"tested_on": "OVCAR-4", "test": "Growth inhibition in OVCAR4 cells", "type": "functional"}, "UACC-62": {"tested_on": "UACC-62", "test": "Growth inhibition in UACC62 cells", "type": "functional"}, "DU-145": {"tested_on": "DU-145", "test": "Growth inhibition in DU145 cells", "type": "functional"}, "SF-295": {"tested_on": "SF-295", "test": "Growth inhibition in SF295 cells", "type": "functional"}, "HOP-62": {"tested_on": "HOP-62", "test": "Growth inhibition in HOP62 cells", "type": "functional"}, "SF-268": {"tested_on": "SF-268", "test": "Growth inhibition in SF268 cells", "type": "functional"}, "MDA-MB-435": {"tested_on": "MDA-MB-435", "test": "Growth inhibition in MDA-MB-435 cells", "type": "functional"}, "NCI/ADR-RES": {"tested_on": "NCI/ADR-RES", "test": "Growth inhibition in NCI/ADR-RES cells", "type": "functional"}, "UACC-257": {"tested_on": "UACC-257", "test": "Growth inhibition in UACC257 cells", "type": "functional"}, "[3]": {"test": "Growth inhibition in HCC15 cells", "type": "functional"}, "SNB-75": {"tested_on": "SNB-75", "test": "Growth inhibition in SNB75 cells", "type": "functional"}, "SK-MEL-5": {"tested_on": "SK-MEL-5", "test": "Growth inhibition in SK-MEL-5 cells", "type": "functional"}, "[4]": {"test": "Growth inhibition in HCC116 cells", "type": "functional"}, "CAKI-1": {"tested_on": "CAKI-1", "test": "Growth inhibition in CAK1-1 cells", "type": "functional"}, "SW-620": {"tested_on": "SW-620", "test": "Growth inhibition in SW620 cells", "type": "functional"}, "NCI-H23": {"tested_on": "NCI-H23", "test": "Growth inhibition in NCI-H23 cells", "type": "functional"}, "SK-MEL-28": {"tested_on": "SK-MEL-28", "test": "Growth inhibition in SK-MEL-28 cells", "type": "functional"}, "ACHN": {"tested_on": "ACHN", "test": "Growth inhibition in ACHN cells", "type": "functional"}, "NCI-H226": {"tested_on": "NCI-H226", "test": "Growth inhibition in NCI-H226 cells", "type": "functional"}, "KM12": {"tested_on": "KM12", "test": "Growth inhibition in KM12 cells", "type": "functional"}, "HL-60": {"tested_on": "HL-60", "test": "Growth inhibition in HL60 cells", "type": "functional"}, "SN12C": {"tested_on": "SN12C", "test": "Growth inhibition in SN12C cells", "type": "functional"}, "OVCAR-3": {"tested_on": "OVCAR-3", "test": "Growth inhibition in OVCAR-3 cells", "type": "functional"}, "NCI-H460": {"tested_on": "NCI-H460", "test": "Growth inhibition in NCI-H460 cells", "type": "functional"}, "HCC 2998": {"tested_on": "HCC 2998", "test": "Growth inhibition in HCC2998 cells", "type": "functional"}, "PC-3": {"tested_on": "PC-3", "test": "Growth inhibition in PC3 cells", "type": "functional"}, "HOP-92": {"tested_on": "HOP-92", "test": "Growth inhibition in HOP92 cells", "type": "functional"}, "OVCAR-5": {"tested_on": "OVCAR-5", "test": "Growth inhibition in OVCAR5 cells", "type": "functional"}, "HT-29": {"tested_on": "HT-29", "test": "Growth inhibition in HT29 cells", "type": "functional"}, "LOX IMVI": {"tested_on": "LOX IMVI", "test": "Growth inhibition in LOX IMVI cells", "type": "functional"}, "RXF 393": {"tested_on": "RXF 393", "test": "Growth inhibition in RXF393 cells", "type": "functional"}, "[5]": {"test": "Cytotoxicity against P-glycoprotein-overexpressing KB-V1 cell line", "type": "cell-based", "how_it_was_run": "as §1"}, "MCF7": {"tested_on": "MCF7", "test": "Growth inhibition in MCF7 cells", "type": "functional"}, "K562": {"tested_on": "K562", "test": "Growth inhibition in K562 cells", "type": "functional"}, "OVCAR-8": {"tested_on": "OVCAR-8", "test": "Growth inhibition in OVCAR8 cells", "type": "functional"}, "[6]": {"test": "Cytotoxicity against KB-3-1 cell line", "type": "cell-based", "how_it_was_run": "as §1"}, "CCRF-CEM": {"tested_on": "CCRF-CEM", "test": "Growth inhibition in CCRF-CEM cells", "type": "functional"}, "A549": {"tested_on": "A549", "test": "Growth inhibition in A549 cells", "type": "functional"}, "U-251": {"tested_on": "U-251", "test": "Growth inhibition in U251cells", "type": "functional"}, "SNB-19": {"tested_on": "SNB-19", "test": "Growth inhibition in SNB19 cells", "type": "functional"}, "EKVX": {"tested_on": "EKVX", "test": "Growth inhibition in EKVX cells", "type": "functional"}, "NCI-H322M": {"tested_on": "NCI-H322M", "test": "Growth inhibition in NCI-H322M cells", "type": "functional"}}, "data": [{"smiles": "COc1ccc(-n2cnnc2-c2cc(OC)c(OC)c(OC)c2)cc1", "values": [{"measurement": "GI50", "setting": "SK-OV-3", "result": 6.46, "unit": "µM"}, {"measurement": "GI50", "setting": "BT-549", "result": 9.77, "unit": "µM"}, {"measurement": "GI50", "setting": "TK-10", "result": 9.77, "unit": "µM"}, {"measurement": "IC50", "setting": "HeLa", "result": 0.29, "unit": "µM"}, {"measurement": "GI50", "setting": "[1]", "result": 2.95, "unit": "µM"}, {"measurement": "IC50", "setting": "HCT-116", "result": 0.23, "unit": "µM"}, {"measurement": "GI50", "setting": "SF-539", "result": 4.07, "unit": "µM"}, {"measurement": "IC50", "setting": "ZR-75-1", "result": 0.522, "unit": "µM"}, {"measurement": "GI50", "setting": "A498", "result": 3.8, "unit": "µM"}, {"measurement": "GI50", "setting": "786-0", "result": 2.51, "unit": "µM"}, {"measurement": "GI50", "setting": "M14", "result": 1.95, "unit": "µM"}, {"measurement": "GI50", "setting": "COLO 205", "result": 3.47, "unit": "µM"}, {"measurement": "GI50", "setting": "[2]", "result": 3.16, "unit": "µM"}, {"measurement": "GI50", "setting": "OVCAR-4", "result": 5.5, "unit": "µM"}, {"measurement": "GI50", "setting": "UACC-62", "result": 3.24, "unit": "µM"}, {"measurement": "GI50", "setting": "DU-145", "result": 2.95, "unit": "µM"}, {"measurement": "GI50", "setting": "SF-295", "result": 1.29, "unit": "µM"}, {"measurement": "GI50", "setting": "HOP-62", "result": 2.09, "unit": "µM"}, {"measurement": "GI50", "setting": "SF-268", "result": 5.89, "unit": "µM"}, {"measurement": "GI50", "setting": "MDA-MB-435", "result": 0.234, "unit": "µM"}, {"measurement": "GI50", "setting": "NCI/ADR-RES", "result": 1.78, "unit": "µM"}, {"measurement": "GI50", "setting": "UACC-257", "result": 3.98, "unit": "µM"}, {"measurement": "GI50", "setting": "[3]", "result": 1.7, "unit": "µM"}, {"measurement": "GI50", "setting": "SNB-75", "result": 2.34, "unit": "µM"}, {"measurement": "GI50", "setting": "SK-MEL-5", "result": 2.4, "unit": "µM"}, {"measurement": "GI50", "setting": "[4]", "result": 3.02, "unit": "µM"}, {"measurement": "GI50", "setting": "CAKI-1", "result": 2.57, "unit": "µM"}, {"measurement": "GI50", "setting": "SW-620", "result": 2.75, "unit": "µM"}, {"measurement": "GI50", "setting": "NCI-H23", "result": 3.16, "unit": "µM"}, {"measurement": "GI50", "setting": "SK-MEL-28", "result": 9.55, "unit": "µM"}, {"measurement": "GI50", "setting": "ACHN", "result": 4.47, "unit": "µM"}, {"measurement": "GI50", "setting": "NCI-H226", "result": 5.25, "unit": "µM"}, {"measurement": "GI50", "setting": "KM12", "result": 2.14, "unit": "µM"}, {"measurement": "GI50", "setting": "HL-60", "result": 4.07, "unit": "µM"}, {"measurement": "GI50", "setting": "SN12C", "result": 4.07, "unit": "µM"}, {"measurement": "GI50", "setting": "OVCAR-3", "result": 1.74, "unit": "µM"}, {"measurement": "GI50", "setting": "NCI-H460", "result": 3.39, "unit": "µM"}, {"measurement": "GI50", "setting": "HCC 2998", "result": 0.295, "unit": "µM"}, {"measurement": "GI50", "setting": "PC-3", "result": 4.9, "unit": "µM"}, {"measurement": "GI50", "setting": "HOP-92", "result": "> 100", "unit": "µM"}, {"measurement": "GI50", "setting": "OVCAR-5", "result": 3.8, "unit": "µM"}, {"measurement": "GI50", "setting": "HT-29", "result": 2.14, "unit": "µM"}, {"measurement": "GI50", "setting": "LOX IMVI", "result": 4.37, "unit": "µM"}, {"measurement": "GI50", "setting": "RXF 393", "result": 1.58, "unit": "µM"}, {"measurement": "IC50", "setting": "[5]", "result": 0.907, "unit": "µM"}, {"measurement": "GI50", "setting": "MCF7", "result": 1.7, "unit": "µM"}, {"measurement": "GI50", "setting": "K562", "result": 0.631, "unit": "µM"}, {"measurement": "GI50", "setting": "OVCAR-8", "result": 4.79, "unit": "µM"}, {"measurement": "IC50", "setting": "[6]", "result": 0.373, "unit": "µM"}, {"measurement": "GI50", "setting": "CCRF-CEM", "result": 1.86, "unit": "µM"}, {"measurement": "GI50", "setting": "A549", "result": 8.32, "unit": "µM"}, {"measurement": "GI50", "setting": "U-251", "result": 4.37, "unit": "µM"}, {"measurement": "GI50", "setting": "SNB-19", "result": 5.25, "unit": "µM"}, {"measurement": "GI50", "setting": "EKVX", "result": 37.2, "unit": "µM"}, {"measurement": "GI50", "setting": "NCI-H322M", "result": 5.62, "unit": "µM"}]}]}
